Source: PMC9090800 (RSC Advances, 2018)
≈ marks a conversion by molar mass, not a printed value.

Experiments:
Type in all cases: cell-based
[1] = system: C. albicans (ATCC 90028); experiment: In vitro anticandidal activity, broth dilution; settings: Candida albicans, ATCC90028, 24 h, read-out: IC50 ± S.D, C. albicans
Outline: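 Broth dilution followed the NCCLS protocol. Test compound in DMSO was diluted in PBS, then tested at 1000 to 7.8 μg mL−1 in SD broth with about 2.5 × 10^3 cells per mL in 96-well plates. Plates were shaken 24 h at 30 °C, 150 rpm, and read at OD580. IC50 was the concentration halving absorbance versus untreated cells, taken from a log10 concentration versus % inhibition plot. Triplicates were run on separate occasions, with fluconazole as positive control.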

[2] = system: human embryonic kidney (HEK-293) cells; experiment: Cytotoxicity by MTT assay; settings: HEK-293, 100 μg mL^−1, 24 h
Outline: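 HEK-293 cells grown as monolayers in DMEM with 10% FBS, penicillin and streptomycin, 37 °C, 5% CO2, at most 30 passages. Seeded at about 8 × 10^3 cells per well, 24 h before dosing. Test compound (DMSO stock diluted in PBS) given at 10–200 μg mL−1 for 24 h at 37 °C. Serum-free medium, then MTT (5 mg mL−1 in PBS), 4 h. Formazan dissolved in DMSO, A570 read. Triplicate; viability relative to untreated cells.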

[3] = Hemolytic assay; settings: human, human red blood cells (erythrocyte suspension in PBS)
Outline: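 Fresh human blood was collected in EDTA and spun 10 min at 2000 rpm. Erythrocytes were washed three times in PBS and made to a 10% (v/v) suspension, then diluted 1:10. Equal volumes of cells and test compound dilution series in PBS were incubated in triplicate for 1 h at 37 °C and re-centrifuged. Supernatant A450 was expressed relative to buffer (0%) and 1% Triton X-100 (100% lysis). Fluconazole was the reference.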

Compound | IC50 [1] [µg/mL] | cell viability (MTT) [2] | hemolysis at 1 h, 1000 μg mL^−1 [3] [%]
CCOC(=O)c1nc2ccccc2c(=O)n1Cc1cn(-c2ccc(C(=O)O)cc2)nn1 [Compound 5q, 4-(4-((2-(ethoxycarbonyl)-4-oxoquinazolin-3(4H)-yl)methyl)-1H-1,2,3-triazol-1-yl)benzoic acid] | 342 ± 5.7 (≈ 816 µM) |  | 
CCOC(=O)c1nc2ccccc2c(=O)n1Cc1cn(-c2cccc([N+](=O)[O-])c2)nn1 [Compound 5k, Ethyl 3-((1-(3-nitrophenyl)-1H-1,2,3-triazol-4-yl)methyl)-4-oxo-3,4-dihydroquinazoline-2-carboxylate] | 143 ± 2.5 (≈ 339 µM) |  | 
CCOC(=O)c1nc2ccccc2c(=O)n1Cc1cn(-c2ccc(OC)cc2)nn1 [Compound 5o, Ethyl 3-((1-(4-methoxyphenyl)-1H-1,2,3-triazol-4-yl)methyl)-4-oxo-3,4-dihydroquinazoline-2-carboxylate] | 394.3 ± 1.7 (≈ 973 µM) |  | 
CCOC(=O)c1nc2ccccc2c(=O)n1Cc1cn(-c2ccc(F)cc2)nn1 [Compound 5m, Ethyl 3-((1-(4-fluorophenyl)-1H-1,2,3-triazol-4-yl)methyl)-4-oxo-3,4-dihydroquinazoline-2-carboxylate] | 209 ± 6.5 (≈ 532 µM) |  | 
OC(Cn1cncn1)(Cn1cncn1)c1ccc(F)cc1F [FLC, fluconazole, reference compound] | 15.6 ± 2.2 (≈ 50.9 µM) |  | 78.1
CCOC(=O)c1nc2ccccc2c(=O)n1Cc1cn(-c2ccccc2F)nn1 [Compound 5c, Ethyl 3-((1-(2-fluorophenyl)-1H-1,2,3-triazol-4-yl)methyl)-4-oxo-3,4-dihydroquinazoline-2-carboxylate] | 110 ± 4.8 (≈ 279 µM) |  | 
CCOC(=O)c1nc2ccccc2c(=O)n1Cc1cn(-c2cccc(F)c2)nn1 [Compound 5h, Ethyl 3-((1-(3-fluorophenyl)-1H-1,2,3-triazol-4-yl)methyl)-4-oxo-3,4-dihydroquinazoline-2-carboxylate] | 510 ± 6.4 (≈ 1300 µM) |  | 
CCOC(=O)c1nc2ccccc2c(=O)n1Cc1cn(-c2ccccc2[N+](=O)[O-])nn1 [Compound 5f, Ethyl 3-((1-(2-nitrophenyl)-1H-1,2,3-triazol-4-yl)methyl)-4-oxo-3,4-dihydroquinazoline-2-carboxylate] | 269 ± 5.5 (≈ 641 µM) |  | 
CCOC(=O)c1nc2ccccc2c(=O)n1Cc1cn(-c2ccccc2)nn1 [Compound 5a, Ethyl 4-oxo-3-((1-phenyl-1H-1,2,3-triazol-4-yl)methyl)-3,4-dihydroquinazoline-2-carboxylate] | 228 ± 3.8 (≈ 607 µM) |  | 
CCOC(=O)c1nc2ccccc2c(=O)n1Cc1cn(-c2ccccc2Cl)nn1 [Compound 5b, Ethyl 3-((1-(2-chlorophenyl)-1H-1,2,3-triazol-4-yl)methyl)-4-oxo-3,4-dihydroquinazoline-2-carboxylate] | 124 ± 18.4 (≈ 304 µM) |  | 
CCOC(=O)c1nc2ccccc2c(=O)n1Cc1cn(-c2ccc(Cl)cc2)nn1 [Compound 5l, Ethyl 3-((1-(4-chlorophenyl)-1H-1,2,3-triazol-4-yl)methyl)-4-oxo-3,4-dihydroquinazoline-2-carboxylate] | 216 ± 3.5 (≈ 526 µM) |  | 
CCOC(=O)c1nc2ccccc2c(=O)n1Cc1cn(-c2cccc(C)c2)nn1 [Compound 5i, Ethyl 4-oxo-3-((1-m-tolyl-1H-1,2,3-triazol-4-yl)methyl)-3,4-dihydroquinazoline-2-carboxylate] | 353 ± 11.1 (≈ 905 µM) |  | 
CCOC(=O)c1nc2ccccc2c(=O)n1Cc1cn(-c2ccc([N+](=O)[O-])cc2)nn1 [Compound 5p, Ethyl 3-((1-(4-nitrophenyl)-1H-1,2,3-triazol-4-yl)methyl)-4-oxo-3,4-dihydroquinazoline-2-carboxylate] | 151 ± 15.7 (≈ 360 µM) |  | 
CCOC(=O)c1nc2ccccc2c(=O)n1Cc1cn(-c2cccc(OC)c2)nn1 [Compound 5j, Ethyl 3-((1-(3-methoxyphenyl)-1H-1,2,3-triazol-4-yl)methyl)-4-oxo-3,4-dihydroquinazoline-2-carboxylate] | 340 ± 7.4 (≈ 840 µM) |  | 
CCOC(=O)c1nc2ccccc2c(=O)n1Cc1cn(-c2ccccc2C)nn1 [Compound 5d, Ethyl 4-oxo-3-((1-o-tolyl-1H-1,2,3-triazol-4-yl)methyl)-3,4-dihydroquinazoline-2-carboxylate] | 297 ± 5.9 (≈ 763 µM) |  | 

Further lines, with some results ahead:

IC50 [1] [µg/mL] | Compound | cell viability (MTT) [2] | hemolysis at 1 h, 1000 μg mL^−1 [3] [%]
100 ± 4 (≈ 263 µM) | O=C(O)c1nc2ccccc2c(=O)n1Cc1cn(-c2cccc(Cl)c2)nn1 [Compound 6g, 3-((1-(3-Chlorophenyl)-1H-1,2,3-triazol-4-yl)methyl)-4-oxo-3,4-dihydroquinazoline-2-carboxylic acid] |  | 
48.2 ± 3.2 (≈ 128 µM) | COc1ccccc1-n1cc(Cn2c(C(=O)O)nc3ccccc3c2=O)nn1 [Compound 6e, 3-((1-(2-Methoxyphenyl)-1H-1,2,3-triazol-4-yl)methyl)-4-oxo-3,4-dihydroquinazoline-2-carboxylic acid] | no significant decrease in cell viability | < 20
172 ± 5.3 (≈ 471 µM) | O=C(O)c1nc2ccccc2c(=O)n1Cc1cn(-c2ccc(F)cc2)nn1 [Compound 6m, 3-((1-(4-Fluorophenyl)-1H-1,2,3-triazol-4-yl)methyl)-4-oxo-3,4-dihydroquinazoline-2-carboxylic acid] |  | 
101 ± 3.7 (≈ 276 µM) | O=C(O)c1nc2ccccc2c(=O)n1Cc1cn(-c2ccccc2F)nn1 [Compound 6c, 3-((1-(2-Fluorophenyl)-1H-1,2,3-triazol-4-yl)methyl)-4-oxo-3,4-dihydroquinazoline-2-carboxylic acid] | no significant decrease in cell viability | < 20
125 ± 5.9 (≈ 331 µM) | COc1ccc(-n2cc(Cn3c(C(=O)O)nc4ccccc4c3=O)nn2)cc1 [Compound 6o, 3-((1-(4-Methoxyphenyl)-1H-1,2,3-triazol-4-yl)methyl)-4-oxo-3,4-dihydroquinazoline-2-carboxylic acid] |  | 
119 ± 7.6 (≈ 342 µM) | O=C(O)c1nc2ccccc2c(=O)n1Cc1cn(-c2ccccc2)nn1 [Compound 6a, 4-Oxo-3-((1-phenyl-1H-1,2,3-triazol-4-yl)methyl)-3,4-dihydroquinazoline-2-carboxylic acid] |  | 
87 ± 4 (≈ 241 µM) | Cc1ccc(-n2cc(Cn3c(C(=O)O)nc4ccccc4c3=O)nn2)cc1 [Compound 6n, 4-Oxo-3-((1-p-tolyl-1H-1,2,3-triazol-4-yl)methyl)-3,4-dihydroquinazoline-2-carboxylic acid] | no significant decrease in cell viability | < 20
131 ± 4.3 (≈ 363 µM) | Cc1ccccc1-n1cc(Cn2c(C(=O)O)nc3ccccc3c2=O)nn1 [Compound 6d, 4-Oxo-3-((1-o-tolyl-1H-1,2,3-triazol-4-yl)methyl)-3,4-dihydroquinazoline-2-carboxylic acid] |  | 
701 ± 23.6 (≈ 1790 µM) | O=C(O)c1nc2ccccc2c(=O)n1Cc1cn(-c2ccccc2[N+](=O)[O-])nn1 [Compound 6f, 3-((1-(2-Nitrophenyl)-1H-1,2,3-triazol-4-yl)methyl)-4-oxo-3,4-dihydroquinazoline-2-carboxylic acid] |  | 
214 ± 11 (≈ 568 µM) | COc1cccc(-n2cc(Cn3c(C(=O)O)nc4ccccc4c3=O)nn2)c1 [Compound 6j, 3-((1-(3-Methoxyphenyl)-1H-1,2,3-triazol-4-yl)methyl)-4-oxo-3,4-dihydroquinazoline-2-carboxylic acid] |  | 
916 ± 15.5 (≈ 2340 µM) | O=C(O)c1ccc(-n2cc(Cn3c(C(=O)O)nc4ccccc4c3=O)nn2)cc1 [Compound 6q, 3-((1-(4-Carboxyphenyl)-1H-1,2,3-triazol-4-yl)methyl)-4-oxo-3,4-dihydroquinazoline-2-carboxylic acid] |  | 
133 ± 4.2 (≈ 369 µM) | Cc1cccc(-n2cc(Cn3c(C(=O)O)nc4ccccc4c3=O)nn2)c1 [Compound 6i, 4-Oxo-3-((1-m-tolyl-1H-1,2,3-triazol-4-yl)methyl)-3,4-dihydroquinazoline-2-carboxylic acid] |  | 
789 ± 16.4 (≈ 2010 µM) | O=C(O)c1nc2ccccc2c(=O)n1Cc1cn(-c2ccc([N+](=O)[O-])cc2)nn1 [Compound 6p, 3-((1-(4-Nitrophenyl)-1H-1,2,3-triazol-4-yl)methyl)-4-oxo-3,4-dihydroquinazoline-2-carboxylic acid] |  | 
701 ± 23.6 (≈ 1790 µM) | O=C(O)c1nc2ccccc2c(=O)n1Cc1cn(-c2cccc([N+](=O)[O-])c2)nn1 [Compound 6k, 3-((1-(3-Nitrophenyl)-1H-1,2,3-triazol-4-yl)methyl)-4-oxo-3,4-dihydroquinazoline-2-carboxylic acid] |  | 
221 ± 11.2 (≈ 579 µM) | O=C(O)c1nc2ccccc2c(=O)n1Cc1cn(-c2ccc(Cl)cc2)nn1 [Compound 6l, 3-((1-(4-Chlorophenyl)-1H-1,2,3-triazol-4-yl)methyl)-4-oxo-3,4-dihydroquinazoline-2-carboxylic acid] |  | 
169 ± 3.4 (≈ 442 µM) | O=C(O)c1nc2ccccc2c(=O)n1Cc1cn(-c2ccccc2Cl)nn1 [Compound 6b, 3-((1-(2-Chlorophenyl)-1H-1,2,3-triazol-4-yl)methyl)-4-oxo-3,4-dihydroquinazoline-2-carboxylic acid] |  | 
135 ± 2.4 (≈ 369 µM) | O=C(O)c1nc2ccccc2c(=O)n1Cc1cn(-c2cccc(F)c2)nn1 [Compound 6h, 3-((1-(3-Fluorophenyl)-1H-1,2,3-triazol-4-yl)methyl)-4-oxo-3,4-dihydroquinazoline-2-carboxylic acid] |  | 
